Series [1] in a line: Drug level in Sprague-Dawley rat at 0.5 mg/kg, iv. The format is ADME, organism-based. Further details: dose 0.5 mg/kg, route intravenous. The note with it: in vivo. Summed up:
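Female Sprague–Dawley rats dosed as 1-in-4 cassette or discrete studies. iv in DMSO/PEG200 20:80; po in aqueous 2% Tween 80/0.5% methyl cellulose. Parameters reported: C0, Cmax, t1/2, plasma clearance, Vss, AUC0-inf and %F.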

Series [2] deals with Rhesus monkey. The series is described as follows: Effect on cell proliferation in rhesus monkey assessed as number of mitotic cells per 1000 cells.

Here are results for 1 compound from ChEMBL document CHEMBL1144664, “Design, synthesis, and SAR of new pyrrole-oxindole progesterone receptor modulators leading to 5-(7-fluoro-3,3-dimethyl-2-oxo-2,3-dihydro-1H-indol-5-yl)-1-methyl-1H-pyrrole-2-carbonitrile (WAY-255348)” (J Med Chem, 2008).

On to `Cn1c(C#N)ccc1-c1cc(F)c2c(c1)C(C)(C)C(=O)N2`, for which the C0 in series [1] was found to be 385 ng/mL. In addition, in series [2], the Activity is listed as 2.2.
